# Compounds with a hit are over-represented: about 2.6% of the library has one in this group of screens.
# PRMT1 inh: blocks human protein arginine methyltransferase 1; Q99873; AID 652257; recombinant PRMT1, activity-based probe fluorescence polarization; hit rate 1.3% among 370,000; inhibition, % at 2.79 µM;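 active = inhibition above about 21% made by adding two undisclosed values, limit read from the data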
# HTRA1 inhibitor: HTRA1 (human) protease inhibition; AID 504803; Q92743; hit rate 0.5% among 340,000; inhibition, % at 5.96 µM; recombinant HTRA1, FP-rhodamine activity-based probe, fluorescence polarization; in the data active = inhibition above about 36%
# Target sequence (Q92743 whole entry, looked up): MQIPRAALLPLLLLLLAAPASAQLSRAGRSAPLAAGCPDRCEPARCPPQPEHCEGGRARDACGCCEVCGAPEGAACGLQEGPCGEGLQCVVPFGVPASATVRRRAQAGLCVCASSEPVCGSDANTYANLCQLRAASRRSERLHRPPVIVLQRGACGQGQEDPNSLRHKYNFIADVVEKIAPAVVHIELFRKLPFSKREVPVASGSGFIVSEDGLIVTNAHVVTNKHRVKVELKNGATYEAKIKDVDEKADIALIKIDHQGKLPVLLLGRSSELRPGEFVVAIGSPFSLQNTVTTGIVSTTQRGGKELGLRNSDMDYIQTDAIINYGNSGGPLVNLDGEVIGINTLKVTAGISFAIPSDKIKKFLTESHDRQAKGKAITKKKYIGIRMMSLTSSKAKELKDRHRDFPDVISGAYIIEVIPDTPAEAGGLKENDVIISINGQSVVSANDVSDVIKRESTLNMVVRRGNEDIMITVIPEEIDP
# TCR CD3 inh: blocks the human TCR-CD3 interaction. inhibition, % at 9.4 µM. hit rate 0.37% among 360,000. TAMRA-labeled TCR probe fluorescence, biochemical;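 note: recombinant mutant TCR 2C K166C tagged with TAMRA read by polarization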
# ABHD4 inh: inhibits mouse alpha/beta hydrolase domain 4 | purified mABHD4, FP-Rh probe fluorescence polarization | hit rate 0.54% among 370,000 | inhibition, % at 8.92 µM | Q8VD66;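 active = inhibition exceeding the mean over every tested compound plus 3 SD, cut at about 30% in these data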
#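 Assay system: Wild-type mouse ABHD4 protein | Medium: HEPES pH 7.0 buffer, 150 mM NaCl, 0.01% Pluronic F-127 | Incubation: Enzyme–compound pre-incubation 45 min, then probe 60 min, both 25 °C | Technique: Fluorescence polarization with parallel and perpendicular emission, 525/598 nm | Evaluation: % inhibition of FP-Rh probe binding versus controls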
# SIAE primary: inhibitors of human sialic acid acetylesterase SIAE; Q9HAT2; SIAE FP-Rh probe binding, fluorescence polarization; inhibition, % at 9.66 µM; hit rate 0.69% among 370,000; AID 1053197;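 active = inhibition above a cutoff: mean of compounds within the control limits plus 3 SD of those, cut at about 17% in these data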
# BSA TAMRA ctr: BSA probe counter-screen for TCR-CD3 inhibitors; shares compounds with TCR CD3 inh; inhibition, % at 9.4 µM; TAMRA-labeled BSA probe fluorescence counterscreen; hit rate 10% among 1,200; in the data active = inhibition above about 23%
# TCR-CD3 inh conf: confirmation of human TCR-CD3 interaction inhibitors | inhibition, % at 9.4 µM | shares compounds with TCR CD3 inh | hit rate 48% among 1,200 | AID 652036 | TAMRA-labeled TCR probe fluorescence binding assay
# PRMT1 confirm: confirmation of human PRMT1 inhibitors; AID 687036; recombinant His-PRMT1, activity-based probe fluorescence polarization; inhibition, % at 2.79 µM; hit rate 42% among 3,300; shares compounds with PRMT1 inh;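 active = mean inhibition across replicates above the hit cutoff derived for the earlier primary screen, cut at about 22% in these data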
# ABHD4 confirm: confirmation of mouse ABHD4 inhibitors; shares compounds with ABHD4 inh; purified mABHD4, FP-Rh probe fluorescence polarization; inhibition, % at 8.92 µM; hit rate 55% among 1,800; AID 720658;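 active = mean inhibition across replicates above the hit cutoff set in the primary screen, cut at about 30% in these data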
# SIAE inh conf: human SIAE inhibition, confirmation | shares compounds with SIAE primary | SIAE FP-Rh activity-based probe, fluorescence polarization | inhibition, % at 9.66 µM | hit rate 13% among 2,300 | AID 1117263;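 active = mean inhibition of the replicates above the hit cutoff set in the primary screen, cut at about 17% in these data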;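 note: inhibitors lower polarization as more probe stays unbound to SIAE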
# Numbers stand for hits; - = inactive; . = no result shown. Cut-off read from the data, not from the text of the source, unless noted: active = inhibition above about 19%; inactive = the rest.
SMILES,PRMT1 inh,HTRA1 inhibitor,TCR CD3 inh,ABHD4 inh,SIAE primary,BSA TAMRA ctr,TCR-CD3 inh conf,ABHD4 confirm,SIAE inh conf,others
O=C(O)/C=C/C(=O)Nc1ccc(O)cc1,-,-,20,37,-,-,-,-,.,
COC(=O)c1nn(C)c(=O)[nH]c1=O,-,-,-,-,-,.,.,.,.,
CCCOc1ccc2[nH]c(C(=O)N/N=C/c3cc(OC)c(OC)c(OC)c3)cc2c1,-,-,-,-,-,.,.,.,.,
O=C(c1ccc2c(=O)n3c(nc2c1)CCC3)N1CCN(S(=O)(=O)c2cccc(F)c2)CC1,-,-,-,-,-,.,.,.,.,
O=C(N/N=C/c1ccoc1)c1ccccc1O,-,-,25,-,19,-,-,.,-,
Cc1c(C(=O)NCc2ccc3c(c2)OCO3)sc2nc(-c3ccccc3)cn12,-,-,-,-,-,.,.,.,.,
Cc1cc2c(c(=O)o1)C(c1ccc([N+](=O)[O-])o1)C(C#N)=C(N)O2 (stereo unspecified),-,.,38,32,23,-,-,-,-,
CC1=NN(c2ccccc2)C(=O)C1C=Nc1ccc(N(C)C)cc1 (stereo unspecified),29,.,23,39,-,-,-,-,.,
C#CCNC(=O)c1cc2c(Br)ccc(Br)c2nc1N,-,.,-,-,-,.,.,.,.,
Cc1cccc(NCc2nc(SCC(=O)Nc3ccccc3Br)n[nH]2)c1,-,-,-,-,-,.,.,.,.,
O=C(CCc1ccc(S(=O)(=O)N2CCOCC2)cc1)N/N=C/c1ccc(O)c(O)c1O,33,-,28,-,28,-,25,.,-,PRMT1 confirm=50
c1cc(-c2ccoc2)n2ccnc2c1,-,.,25,50,-,-,-,-,.,
COC(=O)c1c(N2C(=O)Nc3ccccc3N2O)sc2c1CCCC2,-,-,-,-,-,.,.,.,.,
S=c1nc(-c2ccccc2Cl)[nH][nH]1,-,-,-,-,-,.,.,.,.,
CCNC(=S)N1CCN(Cc2ccccc2)CC1,-,-,-,-,-,.,.,.,.,
CCN(CC)S(=O)(=O)c1ccc(C(=O)NCc2ccc3c(c2)cc(C)n3C)cc1,-,-,74,104,28,-,-,-,-,
O=C(N/N=C\c1c(O)ccc2ccccc12)c1ccc(O)cc1,-,-,28,-,27,-,21,.,-,
CC(=O)Nc1ccc(C(=O)N/N=C/c2cc(Br)cc(Br)c2O)cc1,-,-,40,-,33,-,42,.,-,
CC(C)C1Nc2c(O)cc(Cl)c([N+](=O)[O-])c2C2C=CCC21 (stereo unspecified),30,-,20,58,22,-,-,35,-,PRMT1 confirm=-
CCNc1ccccc1CP(=O)(c1ccccc1)c1ccccc1O (stereo unspecified),75,.,51,77,35,-,-,46,-,
O=C(CCC(=O)Nc1cccc(Cl)c1)N/N=C/c1cc([N+](=O)[O-])ccc1O,-,-,28,-,18,-,41,.,-,
COc1cccc(-c2nn(-c3ccc(F)cc3)cc2C(=O)NCC2CCCO2)c1 (stereo unspecified),-,-,-,-,-,.,.,.,.,
Cc1cc(C)c(NC(=O)COC(=O)COc2ccc3c(C)cc(=O)oc3c2)c(Cl)c1,-,-,-,-,-,.,.,.,.,
O=C(O)CCCCCn1c(SCC(=O)c2ccc(O)c(O)c2)nc2ccsc2c1=O,24,-,25,34,-,-,25,36,.,
CCOC(=O)CSc1ncnc2c1nnn2-c1ccc(F)cc1,-,-,-,-,-,.,.,.,.,
SMILES,PRMT1 inh,HTRA1 inhibitor,TCR CD3 inh,ABHD4 inh,SIAE primary,BSA TAMRA ctr,TCR-CD3 inh conf,ABHD4 confirm,SIAE inh conf,others
CC(C)(C)c1ccc(C(=O)Nc2cccc(C(=O)N3CCOCC3)c2)cc1,-,-,-,-,-,.,.,.,.,
C[C@](N)(Cc1ccc(O)c(O)c1)C(=O)O,-,-,22,-,18,-,-,.,-,
COc1cc(C(=O)OCC(=O)N2CCCC2=O)cc(OC)c1C,96,-,43,45,17,-,-,-,-,PRMT1 confirm=-
CCN(CC)C(=O)C1=C(C)N(CCCOC)C(=O)C(CC(=O)NC2CCCC2)C1 (stereo unspecified),-,-,-,-,-,.,.,.,.,
C=CCNC(=S)N1C[C@H]2CON(C)[C@H]2C[C@H]1c1ccccc1Br,-,.,-,-,-,.,.,.,.,
O=C(COC(=O)Cc1cccs1)Nc1ccc(OC(F)(F)F)cc1,78,-,62,108,133,-,-,.,-,
COC1=CC(=O)c2ccccc2C1=O,.,-,.,.,.,.,.,.,.,
Cc1ccc(C)c(C(O)c2ncc(-c3ccc4ccccc4c3)[nH]2)c1 (stereo unspecified),-,.,-,-,-,.,.,.,.,
Cn1c(=O)cc2c3c(c(N4CCCCC4)ccc31)C(=O)c1ccccc1-2,-,.,58,104,53,93,55,100,24,
CCOC(=O)C1CCCN(C(=O)C2COc3ccccc3O2)C1 (stereo unspecified),-,-,28,45,108,-,-,-,-,
O=C(N/N=C/c1cn(Cc2cccc(F)c2)c2ccccc12)c1cc(O)cc(O)c1,-,-,47,-,37,-,27,.,-,
COc1cc(/C=C2\C(=O)N(c3ccc(NC(C)=O)cc3)N=C2c2ccccc2)ccc1O,-,-,-,-,-,.,.,.,.,
O=C(OC12CCCN(C1)/C(=C/c1ccccc1)C2)C1CCCCC1 (stereo unspecified),-,.,.,-,-,.,.,.,.,
C/C(=N\NC(=O)c1ccc(N2CCCC2=O)cc1)c1ccc(O)cc1O,-,-,24,-,22,-,-,.,-,
Nc1ccc2c(c1)C/C(=C/c1ccco1)C2=O,39,-,22,-,23,-,-,.,-,PRMT1 confirm=33
CCn1c(CSc2nnc(-c3ccncc3)n2CCOC)nc2cc(C(=O)O)ccc21,-,-,32,-,19,160,109,.,38,
Cc1nonc1CC(=O)NC1CCCc2c1cnn2-c1ccc(F)cc1F (stereo unspecified),-,-,-,-,-,.,.,.,.,
COc1ccc2c(c1)[C@@]1(OCCC=C[C@H]1C)C(=O)N2C/C=C(\C)CCC=C(C)C,-,.,-,-,-,.,.,.,.,
CS(=O)(=O)c1ccc(C(=O)Nc2nc(-c3ccco3)c(-c3ccco3)s2)cc1,35,-,34,40,47,-,-,-,-,PRMT1 confirm=28
CN(CC(=O)Nc1cccc(F)c1)C(=O)c1ccc2c(c1)CC(c1ccccc1)OC2=O (stereo unspecified),-,-,-,-,-,.,.,.,.,
O=C1c2ccccc2C(=O)C1c1ccnc2ccccc12,-,-,-,-,-,.,.,.,.,
NNC(=O)c1oc2nc(-c3ccco3)cc(-c3ccco3)c2c1N,38,.,25,-,50,-,-,.,74,

# Screening results from PubChem.
